ChEMBL document CHEMBL3588757, “Structure-based design, synthesis and biological testing of piperazine-linked bis-epipodophyllotoxin etoposide analogs” (Bioorg Med Chem, 2015)

Experiments:
Assay type in all cases: functional
OVCAR-4 = experiment: Cytotoxicity against human OVCAR4 cells assessed as cell growth at 50 uM by SRB assay; conditions: read-out: Activity
TK-10 [1] = experiment: Cytotoxicity against human TK10 cells assessed as cell growth at 50 uM by SRB assay; conditions: read-out: Activity
PC-3 = experiment: Cytotoxicity against human PC3 cells assessed as cell growth at 50 uM by SRB assay; conditions: read-out: Activity
[2] = Cytotoxicity against human Hs578T cells assessed as cell growth at 50 uM by SRB assay; conditions: Hs-578T, read-out: Activity
Method in brief: (§1)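 Measured in the NCI-60 human tumour cell line panel using five-dose testing. Growth was recorded at each dose for each cell line, and a GI50 was derived for each line.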

MDA-MB-468 = experiment: Cytotoxicity against human MDA-MB-468 cells assessed as cell growth at 50 uM by SRB assay; conditions: read-out: Activity
NCI-H226 = experiment: Cytotoxicity against human NCI-H226 cells by SRB assay
Method in brief: (§2)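 NCI-60 panel screen; 5-dose testing giving GI50 per cell line, plus a single 10 µM one-dose test. Method details not given beyond the NCI screen.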

KM12 [3] = experiment: Cytotoxicity against human KM12 cells by SRB assay; method in brief: as §2
SF-539 = experiment: Cytotoxicity against human SF539 cells by SRB assay; method in brief: as §2
M14 [4] = experiment: Cytotoxicity against human M14 cells by SRB assay; method in brief: as §2
UACC-62 = experiment: Cytotoxicity against human UACC62 cells by SRB assay; method in brief: as §2
RXF 393 [5] = experiment: Cytotoxicity against human RXF393 cells by SRB assay; method in brief: as §2
NCI-H460 = experiment: Cytotoxicity against human NCI-H460 cells assessed as cell growth at 0.005 uM by SRB assay; conditions: read-out: Activity
SW-620 [6] = experiment: Cytotoxicity against human SW620 cells assessed as cell growth at 0.005 uM by SRB assay; conditions: read-out: Activity
SNB-75 = experiment: Cytotoxicity against human SNB75 cells assessed as cell growth at 0.005 uM by SRB assay; conditions: read-out: Activity
LOX IMVI = experiment: Cytotoxicity against human LOXIMVI cells assessed as cell growth at 0.005 uM by SRB assay; conditions: read-out: Activity
M14 [7] = experiment: Cytotoxicity against human M14 cells assessed as cell growth at 0.005 uM by SRB assay; conditions: read-out: Activity
SK-MEL-2 = experiment: Cytotoxicity against human SK-MEL-2 cells assessed as cell growth at 0.005 uM by SRB assay; conditions: read-out: Activity
IGROV-1 = experiment: Cytotoxicity against human IGROV1 cells assessed as cell growth at 0.005 uM by SRB assay; conditions: read-out: Activity; method in brief: as §1
[8] = Cytotoxicity against human Hs578T cells assessed as cell growth at 0.005 uM by SRB assay; conditions: Hs-578T, read-out: Activity; method in brief: as §1
HOP-92 = experiment: Cytotoxicity against human HOP92 cells assessed as cell growth at 0.05 uM by SRB assay; conditions: read-out: Activity; method in brief: as §1
NCI-H23 [9] = experiment: Cytotoxicity against human NCI-H23 cells assessed as cell growth at 0.05 uM by SRB assay; conditions: read-out: Activity
HCT-116 = experiment: Cytotoxicity against human HCT116 cells assessed as cell growth at 0.05 uM by SRB assay; conditions: read-out: Activity; method in brief: as §1
SW-620 [10] = experiment: Cytotoxicity against human SW620 cells assessed as cell growth at 0.05 uM by SRB assay; conditions: read-out: Activity
SK-MEL-28 = experiment: Cytotoxicity against human SK-MEL-28 cells assessed as cell growth at 0.05 uM by SRB assay; conditions: read-out: Activity
SK-OV-3 [11] = experiment: Cytotoxicity against human SKOV3 cells assessed as cell growth at 0.05 uM by SRB assay; conditions: read-out: Activity
RXF 393 [12] = experiment: Cytotoxicity against human RXF393 cells assessed as cell growth at 0.05 uM by SRB assay; conditions: read-out: Activity
HL-60(TB) = experiment: Cytotoxicity against human HL-60(TB) cells assessed as cell growth at 0.5 uM by SRB assay; conditions: read-out: Activity; method in brief: as §1
NCI-H23 [13] = experiment: Cytotoxicity against human NCI-H23 cells assessed as cell growth at 0.5 uM by SRB assay; conditions: read-out: Activity
HCT-15 = experiment: Cytotoxicity against human HCT15 cells assessed as cell growth at 0.5 uM by SRB assay; conditions: read-out: Activity; method in brief: as §1
TK-10 [14] = experiment: Cytotoxicity against human TK10 cells assessed as cell growth at 0.5 uM by SRB assay; conditions: read-out: Activity
COLO 205 = experiment: Cytotoxicity against human COLO205 cells assessed as cell growth at 5 uM by SRB assay; conditions: read-out: Activity
KM12 [15] = experiment: Cytotoxicity against human KM12 cells assessed as cell growth at 5 uM by SRB assay; conditions: read-out: Activity
SW-620 [16] = experiment: Cytotoxicity against human SW620 cells assessed as cell growth at 5 uM by SRB assay; conditions: read-out: Activity
MDA-MB-435 = experiment: Cytotoxicity against human MDA-MB-435 cells assessed as cell growth at 5 uM by SRB assay; conditions: read-out: Activity
UACC-257 = experiment: Cytotoxicity against human UACC257 cells assessed as cell growth at 5 uM by SRB assay; conditions: read-out: Activity
OVCAR-8 = experiment: Cytotoxicity against human OVCAR8 cells assessed as cell growth at 5 uM by SRB assay; conditions: read-out: Activity
SK-OV-3 [17] = experiment: Cytotoxicity against human SKOV3 cells assessed as cell growth at 5 uM by SRB assay; conditions: read-out: Activity
CAKI-1 = experiment: Cytotoxicity against human Caki1 cells assessed as cell growth at 5 uM by SRB assay; conditions: read-out: Activity
MCF7 = experiment: Cytotoxicity against human MCF7 cells assessed as cell growth at 5 uM by SRB assay; conditions: read-out: Activity
BT-549 = experiment: Cytotoxicity against human BT549 cells assessed as cell growth at 5 uM by SRB assay; conditions: read-out: Activity
CCRF-CEM = experiment: Cytotoxicity against human CCRF-CEM cells assessed as cell growth at 50 uM by SRB assay; conditions: read-out: Activity
NCI-H322M = experiment: Cytotoxicity against human NCI-H322M cells assessed as cell growth at 50 uM by SRB assay; conditions: read-out: Activity
NCI-H522 = experiment: Cytotoxicity against human NCI-H522 cells assessed as cell growth at 50 uM by SRB assay; conditions: read-out: Activity
[18] = read-out: LC50 (the source's name)
[19] = read-out: pLC50 (the source's name) (converted)

COc1cc([C@@H]2c3cc4c(cc3[C@@H](NC(=O)CN3CCN(CCCCCCCCCCN5CCN(CC(=O)N[C@@H]6c7cc8c(cc7[C@@H](c7cc(OC)c(O)c(OC)c7)[C@H]7C(=O)OC[C@@H]76)OCO8)CC5)CC3)[C@H]3COC(=O)[C@H]23)OCO4)cc(OC)c1O
growth at 50 µM (OVCAR-4): -77%
growth at 50 µM (TK-10 [1]): -98%
growth at 50 µM (PC-3): -51%
growth at 50 µM [2]: -22%
growth at 50 µM (MDA-MB-468): -69%
GI50 (NCI-H226; read-out: GI50): 469 nM
CC50 (NCI-H226; [18]): 22600 nM
TGI (NCI-H226; read-out: TGI): 9320 nM
GI50 (NCI-H226; read-out: pGI50 (converted)): 468 nM
CC50 (NCI-H226; [19]): 22400 nM
TGI (NCI-H226; read-out: pTGI (converted)): 9330 nM
GI50 (KM12 [3]; read-out: GI50): 892 nM
CC50 (KM12 [3]; [18]): > 50000 nM
TGI (KM12 [3]; read-out: TGI): 2950 nM
GI50 (KM12 [3]; read-out: pGI50 (converted)): 891 nM
CC50 (KM12 [3]; [19]): > 50100 nM
TGI (KM12 [3]; read-out: pTGI (converted)): 2950 nM
GI50 (SF-539; read-out: GI50): 122 nM
TGI (SF-539; read-out: TGI): 670 nM
GI50 (SF-539; read-out: pGI50 (converted)): 123 nM
TGI (SF-539; read-out: pTGI (converted)): 676 nM
GI50 (M14 [4]; read-out: GI50): 703 nM
CC50 (M14 [4]; [18]): > 50000 nM
TGI (M14 [4]; read-out: TGI): 2200 nM
GI50 (M14 [4]; read-out: pGI50 (converted)): 708 nM
CC50 (M14 [4]; [19]): > 50100 nM
TGI (M14 [4]; read-out: pTGI (converted)): 2190 nM
GI50 (UACC-62; read-out: GI50): 7230 nM
CC50 (UACC-62; [18]): > 50000 nM
TGI (UACC-62; read-out: TGI): 24100 nM
GI50 (UACC-62; read-out: pGI50 (converted)): 7240 nM
CC50 (UACC-62; [19]): > 50100 nM
TGI (UACC-62; read-out: pTGI (converted)): 24000 nM
GI50 (RXF 393 [5]; read-out: GI50): 791 nM
CC50 (RXF 393 [5]; [18]): > 50000 nM
TGI (RXF 393 [5]; read-out: TGI): 2380 nM
GI50 (RXF 393 [5]; read-out: pGI50 (converted)): 794 nM
CC50 (RXF 393 [5]; [19]): > 50100 nM
TGI (RXF 393 [5]; read-out: pTGI (converted)): 2400 nM
growth at 0.005 µM (NCI-H460): 91%
growth at 0.005 µM (SW-620 [6]): 92%
growth at 0.005 µM (SNB-75): 95%
growth at 0.005 µM (LOX IMVI): 86%
growth at 0.005 µM (M14 [7]): 94%
growth at 0.005 µM (SK-MEL-2): 99%
growth at 0.005 µM (IGROV-1): 90%
growth at 0.005 µM [8]: 94%
growth at 0.05 µM (HOP-92): 73%
growth at 0.05 µM (NCI-H23 [9]): 81%
growth at 0.05 µM (HCT-116): 77%
growth at 0.05 µM (SW-620 [10]): 75%
growth at 0.05 µM (SK-MEL-28): 100%
growth at 0.05 µM (SK-OV-3 [11]): 85%
growth at 0.05 µM (RXF 393 [12]): 84%
growth at 0.5 µM (HL-60(TB)): 15%
growth at 0.5 µM (NCI-H23 [13]): 25%
growth at 0.5 µM (HCT-15): 45%
growth at 0.5 µM (TK-10 [14]): 96%
growth at 5 µM (COLO 205): -13%
growth at 5 µM (KM12 [15]): -22%
growth at 5 µM (SW-620 [16]): -63%
growth at 5 µM (MDA-MB-435): -60%
growth at 5 µM (UACC-257): -97%
growth at 5 µM (OVCAR-8): -28%
growth at 5 µM (SK-OV-3 [17]): 4%
growth at 5 µM (CAKI-1): 28%
growth at 5 µM (MCF7): 18%
growth at 5 µM (BT-549): -66%
growth at 50 µM (CCRF-CEM): 2%
growth at 50 µM (NCI-H322M): -23%
growth at 50 µM (NCI-H522): -55%
